Compounds with a hit are over-represented: about 2.3% of the library has one in this group of screens.
STEP block: inhibitors of human striatal-enriched phosphatase STEP | P54829 | recombinant STEP, OMFP fluorogenic substrate, fluorescence | inhibition, % at 20 µM | 360,000 compounds, 0.25% hits | AID 588621;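 active = inhibition at 20 µM, scaled per plate between control wells, above about 37%, limit read from the data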;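 note: 0% = DMSO with enzyme and substrate and 100% = substrate only without enzyme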
Target sequence (P54829 whole entry, looked up): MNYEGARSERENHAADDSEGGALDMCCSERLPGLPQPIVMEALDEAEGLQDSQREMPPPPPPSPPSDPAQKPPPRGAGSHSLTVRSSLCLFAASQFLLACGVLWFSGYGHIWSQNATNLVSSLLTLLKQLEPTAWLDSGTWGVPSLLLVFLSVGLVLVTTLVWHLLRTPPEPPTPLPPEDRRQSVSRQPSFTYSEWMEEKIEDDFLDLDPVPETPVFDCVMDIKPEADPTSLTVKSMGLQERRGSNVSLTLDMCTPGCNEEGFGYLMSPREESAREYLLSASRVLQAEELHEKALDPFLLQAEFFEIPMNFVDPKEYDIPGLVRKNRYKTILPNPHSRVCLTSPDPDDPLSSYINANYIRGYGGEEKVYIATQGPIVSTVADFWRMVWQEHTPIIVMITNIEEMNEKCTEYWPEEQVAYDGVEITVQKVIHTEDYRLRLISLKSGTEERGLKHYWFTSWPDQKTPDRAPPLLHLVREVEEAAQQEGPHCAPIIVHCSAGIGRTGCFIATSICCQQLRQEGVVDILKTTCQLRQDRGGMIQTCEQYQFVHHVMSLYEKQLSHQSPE
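Test system: STEP tyrosine phosphatase / Reagent: OMFP at 25 µM / Doses: 20 µM, 1% DMSO / Read-out: percent inhibition scaled to no-enzyme and uninhibited-enzyme controls, plate-pattern corrected / Detection: FITC-channel fluorescence of OMFP product / Medium: Bis-Tris buffer pH 6.0, 2.5 mM DTT, 0.005% Tween 20 / Schedule: 20 min at room temperature, dark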
SUMO1 PPI mod: modulators of human SUMO1-mediated protein-protein interactions; inhibition, % at 20 µM; P63165; SUMO1 binding to a labelled peptide, TR-FRET, 1 h; 360,000 compounds, 0.33% hits; in the data active = inhibition above about 37%
LMPTP block: LMPTP (human) inhibition | inhibition, % at 20 µM | AID 651560 | recombinant LMPTP-A, OMFP fluorogenic substrate, fluorescence intensity | 360,000 compounds, 0.22% hits;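 active = compounds that cut the enzyme signal by at least half of the control window in the single-dose screen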;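 note: plate controls were DMSO wells with enzyme plus substrate for no effect and substrate without enzyme for full effect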
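Assay system: LMPTP-A phosphatase enzyme | Input: 0.625 nM enzyme | Also added: Fluorogenic phosphatase substrate OMFP at 400 µM final | Compound dosing: One test concentration per compound, 20 µM, with 3% DMSO overall | Schedule: 50 min enzyme reaction at room temperature, protected from light | Signal: Fluorescence intensity | Benchmarks: no-enzyme and uninhibited controls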
Scp1 inh: blocks human Scp-1 phosphatase activity; Q9GZU7; 340,000 compounds, 0.88% hits; inhibition, % at 20 µM; Recombinant Scp1, phosphopeptide, malachite green phosphate absorbance;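 active = inhibition above about 50% at 20 µM, limit read from the data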;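 note: plate controls were DMSO wells with enzyme for no effect and wells lacking enzyme for full effect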
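System: SCP-1 catalytic domain; Reagent: Phospho 17-mer peptide substrate; Doses: one concentration, 20 µM, with 1.0% DMSO; Incubation: 45 min room-temperature reaction, 5 min colour, 30 min stabiliser; Signal: Phosphate-binding colour reagent, absorbance read at 630 nm.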
NadD inh: blocks S. aureus nicotinate mononucleotide adenylyltransferase. purified NadD enzyme, colorimetric absorbance read-out. inhibition, % at 20 µM. 360,000 compounds, 0.78% hits. AID 602399; in the data active = inhibition above about 26%
DNMT1 inh: inhibitors of human DNMT1; P26358; DNMT1 molecular beacon, Hinp1I cleavage, fluorescence; inhibition (reported as % activation of signal), % at 10 µM; 360,000 compounds, 0.83% hits; AID 588458; in the data active = inhibition above about 50%
NadD conf: confirmation of Staphylococcus aureus NadD inhibitors; shares compounds with NadD inh; purified S. aureus NadD, colorimetric enzyme assay; inhibition, % at 20 µM; 2,000 compounds, 13% hits; AID 624309; in the data active = inhibition mostly above about 42%, no sharp cut-off; inactive = mostly below about 42%
Numbers without * were called inactive; . = no result given.

SMILES	STEP block	SUMO1 PPI mod	LMPTP block	Scp1 inh	NadD inh	DNMT1 inh	NadD conf
Cc1ccc(NC(=O)C2CCCN2S(=O)(=O)c2ccc3c(c2)n(C)c(=O)c(=O)n3C)cc1 (configuration not stated)	-2	-5	-2	7	-2	2	.
CC(C)(C)OC(=O)C[C@@H]1C/C=C\C[C@@H](CC(=O)NCCO)C(=O)N2CCC[C@H]2COC1=O	4	2	1	-6	-3	2	.
N#C/C(=C/c1cn(-c2ccccc2)nc1-c1cccc(OCc2ccc(F)cc2)c1)C(=O)NCCCn1ccnc1	7	-4	0	5	37*	-21	-4
CCS(=O)(=O)NCCNc1ccc([N+](=O)[O-])cc1	0	0	1	-1	4	3	.
CC(C)CNc1nc(SCC(=O)Nc2ccccc2)nc(N2CCOCC2)n1	1	0	0	5	0	-1	.
O=C(Cc1ccccc1)NNc1c2ccccc2nc2ccccc12	-1	-13	3	-1	-12	1	.
O=C(N[C@@H]1C/C=C\C[C@H](CC(=O)N(CCO)Cc2ccccc2)C(=O)N[C@@H](Cc2c[nH]c3ccccc23)COC1=O)OCC1c2ccccc2-c2ccccc21	5	4	3	-4	34*	-21	23
COc1ccc(NC(=O)CCc2nnc3ccc(N4CCN(c5cccc(OC)c5)CC4)nn23)cc1	-1	-5	1	-5	8	-2	.
Cc1noc(C)c1NC(=O)N(C)C[C@H]1Oc2ccc(NS(=O)(=O)c3c(C)noc3C)cc2C(=O)N([C@H](C)CO)C[C@@H]1C	1	-3	-1	39	-1	1	.
NNc1nc(C(F)(F)F)nc2ccccc12	0	-1	0	-2	0	1	.
Cc1cc(C(=O)N/N=C/c2cc(Br)ccc2OC(=O)c2ccccc2Cl)n[nH]1	5	2	6	-7	35*	30	-4
CCCCC1=CC2=CC(=O)C(C)(OC(=O)CC)C(=O)C2=CO1 (configuration not stated)	-2	11	0	1	33*	19	45*
Cc1cc(-c2cc(C(=O)O)c3ccccc3n2)c(C)s1	-1	10	3	1	58*	2	13
Cc1ccc(S(=O)(=O)Nc2ccc(Nc3nccn4c(-c5ccccc5Oc5ccccc5)cnc34)cc2)cc1	0	-2	2	.	36*	-15	64*
CC(C)Oc1ccc(C(CC(=O)O)Cc2ccccc2)cc1 (configuration not stated)	0	5	0	-14	-3	-1	.
O=C(CN1CCN(CC(=O)Nc2ccccc2Cl)CC1)NCC1(N2CCOCC2)CCCCC1	-1	-4	0	-2	1	1	.
O=C(Nc1ccc(Oc2ccc3c(c2)C(=O)N(c2ccc(O)cc2)C3=O)cc1)c1cccs1	-2	2	10	-1	34*	-16	-4
COc1ccccc1C(=O)CSc1n[nH]c(N)n1	0	1	0	5	0	-3	.
CC(C)(C)N1C(=O)c2ccc(C(=O)O)cc2C1=O	0	-3	-2	-15	6	0	.
Cc1c(NC(=O)c2cc(-c3ccccc3)nc3ccccc23)c(=O)n(-c2ccccc2)n1C	2	-7	2	0	4	0	.
O=C(O)c1ccccc1	0	-3	-2	1	3	6	.
COc1ccc(C)cc1S(=O)(=O)Nc1cccc(-c2ccc(N3CCCCCC3)nn2)c1	2	-31	4	8	31*	-8	28
CCCOc1ccc(C(=O)NNC(=S)NC(=O)c2ccccc2)cc1	2	4	-1	-8	1	0	.
CC(O)(c1cccc(F)c1)c1nc(-c2cc(F)cc(F)c2)cs1 (configuration not stated)	-5	-5	3	.	-12	10	.
O=C(N/N=C/c1ccccc1)c1[nH]c2ccc(Br)cc2c1-c1ccccc1	-2	-3	4	1	34*	-5	44
SMILES	STEP block	SUMO1 PPI mod	LMPTP block	Scp1 inh	NadD inh	DNMT1 inh	NadD conf
COc1cc2c(cc1NC(=O)CN1CCN(S(=O)(=O)c3ccc(C)cc3)CC1)oc1ccccc12	-2	0	-2	16	33*	0	8
Cc1cccc(N(CC(=O)NC2CCCC2)C(=O)c2cc3cc4cccc(C)c4nc3s2)c1C	2	-2	3	4	40*	-4	10
Cc1oc2ccc(NS(=O)(=O)c3cccc4cccnc34)cc2c1C(=O)OC(C)C	3	4	4	-5	-1	0	.
CCNC(=O)NC(=O)COC(=O)CCc1nc(=O)c2ccccc2n1C	-1	5	0	-7	-2	2	.
COc1cc2nc(N3CCNCC3)nc(N)c2cc1OC	6	17	37	-9	34*	-2	19
C=CCn1c(C)c(/C=C/c2cc[n+](C)cc2)c2ccccc21	-13	-150	5	10	19	14	.
Cc1ccc2nc(N/N=C\c3ccc([N+](=O)[O-])o3)nc(-c3ccccc3)c2c1	5	-33	8	38	37*	15	11
O=C1Cc2c(-c3ccccc3)cc(-c3cccc(Cl)c3)nc2-c2ccccc2N1	0	-1	1	1	37*	34	2
O=C(O)c1ccccc1-c1ncc(-c2ccccc2)o1	-2	1	-3	-10	-5	1	.
O=C(CSc1ncnc2scc(-c3ccccc3)c12)N1CCN(Cc2ccc3c(c2)OCO3)CC1	0	-1	4	-4	38*	10	15
Oc1c(Cl)cc(CN2CCOCC2)c2cccnc12	5	-15	-2	-10	-5	-4	.
CC(=O)N1c2c(cc(Br)cc2S(=O)(=O)NCc2ccc(C)cc2)CC1C (configuration not stated)	-2	3	-1	-5	-8	1	.
CC1=NN(c2ccc(Cl)cc2)C(=O)C1C(c1ccccc1O)c1c(C)[nH]n(-c2ccc(Cl)cc2)c1=O (configuration not stated)	0	23	7	-3	31*	-37	52*
CCOC(=O)C1=C(C)c2ccccc2N(C(=O)OC)C1(C)C(=O)OCC (configuration not stated)	2	3	1	98*	44*	12	69*
CCCc1n(CC(O)COCc2ccccc2)c2ccccc2[n+]1C (configuration not stated)	-3	-1	1	21	3	3	.
